We go through twelve molecules from ChEMBL document CHEMBL3585256, “Triphenylphosphonium Cations of the Diterpenoid Isosteviol: Synthesis and Antimitotic Activity in a Sea Urchin Embryo Model” (J Nat Prod, 2015).

Active and inactive are the calls of the source. Where only a bound is given, the exact number is not on record here.

The IC50 is the midpoint of a concentration-inhibition curve.

Series [1] relates to Paracentrotus lividus. Put plainly: Antimitotic activity against sea urichin L embryo model assessed as cleavage alteration after 2.5 to 5.5 hrs of fertilization by sea urichin embryo assay. In kind it is functional.
In series [2] the test system is Paracentrotus lividus. Put plainly: Antimitotic activity against sea urichin L embryo model assessed as full mitotic arrest by sea urichin embryo assay. In kind it is functional.
Series [3] has as its system Paracentrotus lividus. Put plainly: Antimitotic activity against sea urichin L embryo model assessed as embryo spinning by sea urichin embryo assay. In kind it is functional.
The subject of series [4] is Paracentrotus lividus. Briefly: Antimitotic activity against sea urichin L embryo model assessed as death of embryo at hatched blastula stage by sea urichin embryo assay. In kind it is functional.
Series [5] deals with Paracentrotus lividus. Briefly: Induction of mitotic spindle defects in sea urichin L embryo model assessed as aberrant mitotic spindles by conventional light microscopy. In kind it is functional, organism-based. Put shortly:
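Eggs exposed 8−15 min postfertilization, incubated at 21 °C. Mitotic apparatus examined by light microscopy at 1 h (first cleavage anaphase) and 2.5 h postfertilization, scored for aberrant, multipolar or absent spindles.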

Series [6] has as its system Paracentrotus lividus. Put plainly: Antimitotic activity against sea urichin L embryo model assessed as inhibition of skeletal spiculae growth by sea urichin embryo assay. In kind it is functional. A digest of the protocol:
(§1)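 Hatched free-swimming blastulae (8−9 h postfertilization) exposed to compound and followed to four-arm pluteus (34−36 h). Scored for spicule growth inhibition or arrest at late gastrula. Gametes obtained by intracoelomic 0.5 M KCl; embryos grown in filtered seawater at room temperature with paddle stirring, monolayer up to 2000 embryos/mL. Stocks in DMSO diluted with EtOH, or in water.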

The subject of a further series is HL-60. Briefly: Cytotoxicity against human HL60 cells by MTT assay. In kind it is functional, cell-based. (Tetrazolium assays rely on reduction of a dye to a coloured formazan, in cell work by metabolically active cells.)
A short description of series [7]: Cytotoxicity against human NUGC3 cells by MTT assay. In kind it is functional. The conditions noted are these: NUGC-3, read-out: LD50 (the source's name).
Series [8] concerns Paracentrotus lividus. Put plainly: Toxicity in sea urichin L embryo assessed as development up to 4 uM. In kind it is organism-based. The following applies: in vivo. Put shortly: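 Fertilized eggs exposed 8−15 min postfertilization to 2-fold decreasing concentrations, with cleavage alteration or arrest scored at 2.5−5.5 h. Effective threshold concentration defined as the lowest giving 100% cleavage alteration and embryo death before hatching, with no effect at 2-fold lower. Final DMSO ≤0.05% and EtOH ≤1%. Run in duplicate.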

For another series, the system named is MOLT-4. Put plainly: Cytotoxicity against human MOLT4 cells by MTT assay. The following applies: read-out: LD50 (the source's name). In kind it is functional.
The test system of another series is BALL-1. Briefly: Cytotoxicity against human BALL-1 cells by MTT assay. In kind it is functional. The following applies: read-out: LD50 (the source's name).
The test system of series [9] is Paracentrotus lividus. Put plainly: Induction of mitotic spindle defects in sea urichin L embryo model assessed as formation of aberrant mitotic spindles at 2 uM by conventional light microscopy.
For series [10], the system named is Paracentrotus lividus. Put plainly: Antimitotic activity against sea urichin L embryo model assessed as late gastrula stage by sea urichin embryo assay. In kind it is functional. Put shortly: as §1
In series [11] the test system is Paracentrotus lividus. Put plainly: Induction of mitotic spindle defects in sea urichin L embryo model assessed as complete blocked of spindle assembly at 50 nM by conventional light microscopy.

For `C[C@@]12CC[C@@H]3[C@@](CC[C@H]4[C@@]3(C)CCC[C@@]4(C)C(=O)OCCCCCCCC[P+](c3ccccc3)(c3ccccc3)c3ccccc3)(CC1=O)C2.[Br-]`, the EC in the series with Paracentrotus lividus [1] was 2 µM; with Paracentrotus lividus [2], more than 4 µM; in the series with Paracentrotus lividus [3], more than 4 µM; in the series with Paracentrotus lividus [4], 0.5 µM. For the same molecule, the result with Paracentrotus lividus [5] was Active.

On to `C[C@@]12CC[C@@H]3[C@@](CC[C@H]4[C@@]3(C)CCC[C@@]4(C)C(=O)OCCOCCOCCOCC[P+](c3ccccc3)(c3ccccc3)c3ccccc3)(CC1=O)C2.[Br-]`, for which the values for the EC in the series with Paracentrotus lividus [1], in the series on Paracentrotus lividus [2] and in the series on Paracentrotus lividus [3] were 1 µM, 2 µM and more than 10 µM, respectively. For the same molecule, the result in the series on Paracentrotus lividus [5] was Active.

As for `CC[N+](CC)(CC)CCOCCOCCOCCOC(=O)[C@]1(C)CCC[C@@]2(C)[C@@H]3CC[C@@]4(C)C[C@]3(CC[C@@H]21)CC4=O.[Br-]`, the EC in the series on Paracentrotus lividus [1] was more than 100 µM; with Paracentrotus lividus [2] it was more than 100 µM; with Paracentrotus lividus [3], more than 100 µM; in the series on Paracentrotus lividus [6], 100 µM.

On to `C[C@@]12CC[C@@H]3[C@@](CC[C@H]4[C@@]3(C)CCC[C@@]4(C)C(=O)OCCC[P+](c3ccccc3)(c3ccccc3)c3ccccc3)(CC1=O)C2.[Br-]`, for which the EC was 2 µM in the series on Paracentrotus lividus [1], more than 4 µM in the series with Paracentrotus lividus [2], more than 4 µM in the series on Paracentrotus lividus [3] and 4 µM in the series with Paracentrotus lividus [4]. Besides, the outcome with Paracentrotus lividus [5] was Active.

In the case of `COc1cc([C@@H]2c3cc4c(cc3[C@@H](O[C@@H]3O[C@@H]5CO[C@@H](C)O[C@H]5[C@H](O)[C@H]3O)[C@H]3COC(=O)[C@H]23)OCO4)cc(OC)c1O` [ETOPOSIDE], the EC with Paracentrotus lividus [1] is 0.5 µM; in the series on Paracentrotus lividus [2] it was more than 68 µM; in the series with Paracentrotus lividus [3], more than 68 µM; in the series with Paracentrotus lividus [4], 40 µM; in the series with Paracentrotus lividus [6] it was 4 µM.

As for `C[C@@]12CC[C@@H]3[C@@](CC[C@H]4[C@@]3(C)CCC[C@@]4(C)C(=O)OCCOCCOCC[P+](c3ccccc3)(c3ccccc3)c3ccccc3)(CC1=O)C2.[Br-]`, the EC in the series on Paracentrotus lividus [1] was 1 µM; in the series on Paracentrotus lividus [2], 2 µM; in the series with Paracentrotus lividus [3], more than 10 µM. For the same molecule, in the series with Paracentrotus lividus [5], the outcome was Active.

As for `CC(=O)O[C@H]1C(=O)[C@@]2(C)[C@H]([C@H](OC(=O)c3ccccc3)[C@]3(O)C[C@H](OC(=O)[C@H](O)[C@@H](NC(=O)c4ccccc4)c4ccccc4)C(C)=C1C3(C)C)[C@]1(OC(C)=O)CO[C@@H]1C[C@@H]2O` [PACLITAXEL], the EC in the series on Paracentrotus lividus [1] was 0.5 µM; in the series on Paracentrotus lividus [2], more than 10 µM; in the series on Paracentrotus lividus [3] it was more than 10 µM; with Paracentrotus lividus [4], 2 µM.

With `C[C@@]12CC[C@@H]3[C@@](CC[C@H]4[C@@]3(C)CCC[C@@]4(C)C(=O)O)(CC1=O)C2` [ISOSTEVIOL], the EC with Paracentrotus lividus [1], in the series with Paracentrotus lividus [2] and with Paracentrotus lividus [3] was more than 4 µM each time. For the same molecule, the IC50 with HL-60 came out at 75 µM. Also, the CC50 stood at 167 µM in series [7], 84 µM in the series on MOLT-4 and 87 µM in the series with BALL-1. Also, the Activity result in the series with Paracentrotus lividus [8] is reported as “Non-toxic”.

As for `CC[N+](CC)(CC)CCOCCOCCOC(=O)[C@]1(C)CCC[C@@]2(C)[C@@H]3CC[C@@]4(C)C[C@]3(CC[C@@H]21)CC4=O.[Br-]`, the EC with Paracentrotus lividus [1] is more than 100 µM; in the series with Paracentrotus lividus [2] it was more than 100 µM; in the series with Paracentrotus lividus [3] it was more than 100 µM; in the series with Paracentrotus lividus [6], 40 µM.

For `C[C@@]12CC[C@@H]3[C@@](CC[C@H]4[C@@]3(C)CCC[C@@]4(C)C(=O)OCCCCCC[P+](c3ccccc3)(c3ccccc3)c3ccccc3)(CC1=O)C2.[Br-]`, the EC with Paracentrotus lividus [1] was 2 µM; in the series on Paracentrotus lividus [2] it was more than 4 µM; with Paracentrotus lividus [3], more than 4 µM; in the series with Paracentrotus lividus [4] it was 1 µM. Further, the outcome in the series on Paracentrotus lividus [9] and in the series with Paracentrotus lividus [5] was Active.

As to `COC(=O)Nc1nc2cc(C(=O)c3cccs3)ccc2[nH]1` [NOCODAZOLE], the EC in the series on Paracentrotus lividus [1] was 0.005 µM; in the series on Paracentrotus lividus [2], 0.1 µM; in the series on Paracentrotus lividus [3] it was 0.1 µM; with Paracentrotus lividus [4], more than 0.5 µM; in the series on Paracentrotus lividus [10], 0.02 µM. Moreover, the outcome in the series with Paracentrotus lividus [11] was Active.

Consider `C[C@@]12CC[C@@H]3[C@@](CC[C@H]4[C@@]3(C)CCC[C@@]4(C)C(=O)OCCOCCOCCOCCOCC[P+](c3ccccc3)(c3ccccc3)c3ccccc3)(CC1=O)C2.[Br-]`, for which the values for the EC with Paracentrotus lividus [1], with Paracentrotus lividus [2] and in the series with Paracentrotus lividus [3] were 1 µM, 4 µM and more than 10 µM, respectively. Further, the outcome in the series on Paracentrotus lividus [5] was Active.
